From PubChem
UCH37 DUB inh = blocks the human deubiquitinase UCH37; inhibition, % (test concentration not listed); 330,000 compounds, 0.33% hits; AID 588478; purified proteasome/UCH37, Ub-AMC cleavage fluorescence;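 active = mean inhibition over replicate wells above about 20%, limit read from the data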;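 note: 0% = compound-free wells with enzyme and 100% = wells lacking proteasome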
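System: Proteasome-associated human UCH37 deubiquitinase; Input: 0.15 nM proteasome in added enzyme buffer; Also added: Ub-AMC substrate from 1 µM stock; Incubation: 30 min compound-proteasome preincubation then 25 min substrate reaction, room temperature; Detection: fluorescence, ex 355 nm, em 460 nm; Read-out: % inhibition of Ub-AMC cleavage fluorescence; Benchmarks: no-proteasome and no-compound wells.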
UBC13 polyUb = human UBC13 polyubiquitination inhibition; P61088; UBC13 polyubiquitin chain formation, TR-FRET; inhibition, % at 20 µM; 330,000 compounds, 0.47% hits; AID 485273; in the data active = inhibition above about 45%, passing the limit was not always enough; inconclusive = no clear call, values can overlap the other calls
PREPL inhibitor = inhibitors of human prolyl oligopeptidase-like enzyme PREPL; Q4J6C6; recombinant PREPL, fluorescence polarization activity-based probe; inhibition, % at 5.96 µM; 320,000 compounds, 0.68% hits;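 note: 0% = enzyme with DMSO and 100% = wells lacking enzyme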
Apaf-1 inh = inhibitors of human Apaf-1 apoptosome; O14727; reconstituted apoptosome caspase-3 activity, DEVD-Rh110 fluorescence; inhibition, % at 20 µM; 330,000 compounds, 0.71% hits; active = inhibition of at least 40% at 20 µM;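 note: plate controls were DMSO wells for no effect and DEVD-CHO caspase inhibitor wells for full effect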
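Material: reconstituted apoptosome with Apaf-1, cytochrome c, caspase-9, procaspase-3, dATP; medium: pH 7.5 Hepes buffer with CHAPS, BSA, DTT; also added: cytochrome c and DEVD-Rh110 substrate; timing: 30 min plus 50 min, RT; signal: Rh110 fluorescence intensity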
PREPL inh cf = confirmation of human PREPL enzyme inhibitors; shares compounds with PREPL inhibitor; recombinant PREPL, fluorescence polarization activity probe; 2,000 compounds, 67% hits; inhibition, % at 5.96 µM;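 note: 0% = protein with DMSO and 100% = wells lacking protein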
Active calls of the source: *; i = inactive; ? = inconclusive; . = no result shown. This is a sample that favours compounds with a hit; in the whole collection about 1.5% have one here. Cut-off read from the data, not from the text of the source, unless noted: active = inhibition above about 43%; inactive = the rest.

SMILES	UCH37 DUB inh	UBC13 polyUb	PREPL inhibitor	Apaf-1 inh	PREPL inh cf
CCOC(=O)C1=C(C)N=c2sc(=C3C(=O)Nc4ccccc43)c(=O)n2C1c1ccc2c(c1)OCO2 (stereo not drawn)	9	.	.	.	.
Cc1nn(-c2ccccc2)c(N2CCCCC2)c1C=NNC(=O)c1ccncc1	3	.	.	.	.
CCOc1cccc(-c2cc(C(=O)NN=Cc3ccc(OC)c(CN4CCOCC4)c3)c3ccccc3n2)c1	-3	.	.	.	.
CC(C)(C)[C@@H]1COC(=O)[C@H](Cc2ccc(F)cc2)C/C=C\C[C@@H](CC(=O)N(CCO)Cc2ccccc2)C(=O)N1	5	9	48*	26	46*
Cc1ccccc1C(=O)N1CCN(c2ccc(NC(=O)CSc3ccc(Cl)cc3)cc2)CC1	1	-10	65*	24	51*
CC(C)(C)NC(=S)Nc1ccc(Nc2ccccc2)cc1	6	6	59*	10	10
CN(C)C(=O)C[n+]1ccc(/C=N/O)cc1	.	4	-10	-6	.
O=C(COC(=O)c1ccc2c(c1)OCCO2)Nc1cccc(S(=O)(=O)N2CCOCC2)c1	-1	-5	72*	8	8
CCCCCCCC(C)=NNC(=O)CC(=O)NCCc1ccccc1	-2	.	.	.	.
Cc1ccc(C)c(Nc2cc(C)nc3ccccc23)c1	7	3	44*	-1	38
CC1=NN(C(=O)COc2ccccc2)C(O)(c2ccccc2)C1 (stereo not drawn)	0	19	1	-5	.
COc1cc(C=NN2C(=O)c3ccccc3C2=O)ccc1O	4	.	.	.	.
COc1ccc(C2CC(=O)Oc3c(C(CCN4CCCCC4)c4ccc(N(C)C)cc4)c(OC)cc(OC)c32)cc1 (stereo not drawn)	1	26	47*	23	51*
CCOc1ccc(CNC2CCCc3ccccc32)cc1 (stereo not drawn)	4	4	21	9	.
COc1ccc(C(=O)Nn2c(SCc3cccc([N+](=O)[O-])c3)nc3ccccc3c2=O)cc1	3	43	-10	7	.
CC1=NCC(C)c2c1[nH]c1ccccc21 (stereo not drawn)	-75	5	45*	8	8
c1ccc(-c2nc3ccccn3c2NC2CCCC2)nc1	2	6	63*	8	65*
C=CC[n+]1c(-c2ccc(Cl)cc2Cl)csc1Nc1c(C)n(C)n(-c2ccccc2)c1=O	4	3	35	19	.
Cc1cc(N2CCOCC2)nc2ccc(NC(=O)CCC(=O)N3CCN(c4ccccc4)CC3)cc12	-160	-6	19	7	.
N=c1c(C(=O)NCc2ccc(F)cc2)cc2c(=O)n3ccccc3nc2n1Cc1cccnc1	i	0	45*	-5	42
N#C/C(=C\c1ccncc1)c1nc2ccccc2o1	-166	1	12	1	.
CN(C)c1ccc(C=NOC(=O)Nc2ccccc2Cl)cc1	4	.	.	.	.
CN(C)C=NC(=S)Nc1ccc(Cl)cc1Cl	6	.	.	.	.
Cc1cc(NS(=O)(=O)c2ccc(Nc3nc(-c4sc(NC(=O)c5ccccc5)nc4C)cs3)cc2)no1	-74	-3	66*	28	63*
c1ccc2c(c1)CCN(c1nc3cc4c(cc3s1)OCCO4)C2	-4	6	48*	23	38
SMILES	UCH37 DUB inh	UBC13 polyUb	PREPL inhibitor	Apaf-1 inh	PREPL inh cf
C=CC[n+]1c(/C=C2\C=Cc3cc(C)ccc3N2CC)ccc2ccccc21	10	-145	46*	14	60*
Cc1cc(C)c2nc(N3C(=O)C(O)=C(C(=O)c4ccco4)C3c3ccco3)sc2c1 (stereo not drawn)	.	-14	44*	17	53*
O=C(NCCc1c[nH]c2ccccc12)OCCCCOC(=O)NCCc1c[nH]c2ccccc12	1	45	61*	18	30
CC(=O)NC(c1cc(Cl)c2cccnc2c1O)C1CC1 (stereo not drawn)	2	-12	11	0	.
COc1ccc(C(C)=NNc2nc(-c3ccc(Cl)cc3)cc(C(F)(F)F)n2)cc1OC	3	.	.	.	.
C#CCOCCOCCOCCNc1nc(N2CCN(C(=O)Cn3cc(CCCN=C(N)N)nn3)CC2)nc(N2CCN(C(=O)[C@H]([C@@H](C)CC)n3cc(CCCCN)nn3)CC2)n1	0	23	12	8	.
COc1ccc(CSc2ccc(-c3nc4ccccn4c3NCc3ccccc3)cc2OC)cc1	-223	4	49*	15	41
CC(Nc1cccc2ccccc12)C(=O)N/N=C/c1ccc([N+](=O)[O-])cc1 (stereo not drawn)	.	-43	38	25	.
COC(=O)CCC(=O)OC1(C)C(=O)C2=CN(CC(C)C)C(c3ccc(OC)cc3)=CC2=C(Br)C1=O (stereo not drawn)	.	-97	74*	52*	48*
CC(C)CC(c1nnnn1Cc1cccs1)N1CCN(c2nc3ccccc3s2)CC1 (stereo not drawn)	-1	-1	44*	30	33
C#CCOCCOCCOCCNc1nc(N2CCN(C(=O)[C@H]([C@@H](C)O)n3cc(CCCCN)nn3)CC2)nc(N2CCN(C(=O)[C@H](CCCCN)n3cc(CCC(=O)O)nn3)CC2)n1	-1	1	5	-5	.
COc1ccc2c(c1)c(C(O)CN1CCN(Cc3ccc4c(c3)OCO4)CC1)c(C)n2C (stereo not drawn)	0	12	47*	0	32
O=C(COc1ccccc1)NCC(=O)NN=Cc1ccco1	5	.	.	.	.
O=C(NCCc1ccccc1)C(=O)NN=Cc1ccccc1C(F)(F)F	1	.	.	.	.
CCN(CC)CCN(C(=O)c1ccc2c(c1)CCCC2)c1nc2cc(OC)c(OC)cc2s1	-2	32	49*	48*	34
Oc1ccc(C=NNc2ccnc3cc(Cl)ccc23)cc1O	-14	.	.	.	.
Cn1c(NC(=O)C[n+]2cc(-c3ccc(Cl)cc3)n3c2CCC3)cc(=O)n(C)c1=O	9	6	43*	6	46*
COc1ccc(-n2c(CN3CCN(Cc4ccccc4)CC3)nc3ccc([N+](=O)[O-])cc3c2=O)c(OC)c1	3	7	51*	-4	38
Cc1ccc2c(CC(=O)Nc3ccc(N4CCN(C)CC4)cc3C)coc2c1	-2	9	61*	-8	60*
CC1(OC(=O)C2CCCC2)C(=O)C=C2C=C(c3ccsc3)N(CCc3ccccn3)C=C2C1=O (stereo not drawn)	5	-36	27	33	.
Nc1ccc2ncccc2c1N	17	.	47*	.	46*
COc1ccccc1N1CCN(Cc2nc(N)nc(Nc3ccc(C)c(Cl)c3)n2)CC1	3	-2	29	20	.
Cc1c(Cl)c([N+](=O)[O-])nn1CCCC(=O)Nc1cccc(Cl)c1Cl	4	2	47*	10	38
COc1cc(-c2nnc3sc(Cc4ccc(Cl)cc4)nn23)cc(OC)c1OC	3	23	54*	-6	52*
